Blank lines part the entries; values can stand above or below the compound they belong to.
Legend:
[1] = tested on: Gsc, Mixl1, Smad7, Skil, SerpinE1, Lefty1 expression in mESCs; experiment: qRT-PCR of activin/nodal target genes in mESCs / embryoid bodies; assay type: cell-based, mouse
In short: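 E14Tg2a.IV mESCs were kept feeder-free with LIF; Trim33-null lines were kept on MEFs. Variants were Trim33 knockdown by lentiviral shRNA, Smad2/3-depleted, Smad4-null, or reconstituted with TRIM33 constructs. Embryoid bodies formed for 2.5 days, then received activin A (50 ng/ml) or SB431542 (10 μM) for 2 h. Total RNA went to qRT-PCR. Mean ± S.D. of quadruplicates, three independent experiments.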

TRIM33 PHD-Bromo = target: T1, TRIM33 PHD-Bromo (Homo sapiens, UniProt Q9UPN9); experiment: ITC binding of H3; conditions: versus H3(1-28) (KD=0.46 μM)
T1 sequence (Q9UPN9 882-1087 limits assumed): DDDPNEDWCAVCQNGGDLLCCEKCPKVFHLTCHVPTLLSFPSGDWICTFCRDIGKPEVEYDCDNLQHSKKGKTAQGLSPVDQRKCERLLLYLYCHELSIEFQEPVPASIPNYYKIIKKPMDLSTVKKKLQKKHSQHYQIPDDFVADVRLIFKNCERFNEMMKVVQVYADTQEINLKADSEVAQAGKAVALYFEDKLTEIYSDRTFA

[2] = tested on: MDA-MB-231 breast carcinoma cells; conditions: and our unpublished work, ref Gomis et al., 2006; cited from earlier work
HaCaT keratinocytes [3] = conditions: and our unpublished work, ref Gomis et al., 2006; cited from earlier work
HaCaT cells = experiment: Luciferase reporter, SERPINE1; assay type: cell-based, human; conditions: SERPINE1 (PAI1) element
[4] = tested on: MDA-MB-231 breast carcinoma cells; experiment: TGF-β gene responses in MDA-MB-231; assay type: cell-based, human; conditions: qRT-PCR, MDA-MB-231, TRIM33 depletion
HaCaT keratinocytes [5] = experiment: TGF-β gene responses in HaCaT; assay type: cell-based, human; conditions: qRT-PCR
MDA-MB-231 cells = experiment: Luciferase reporter, repeats of Smad binding element; assay type: cell-based, human; conditions: SBE repeats
[6] = tested on: HP1γ at Gsc and Mixl1 promoters; experiment: ChIP of HP1γ at Gsc and Mixl1 promoters; assay type: cell-based, mouse; conditions: wild type and Trim33-null EBs day 2.5, activin 2 h
In short: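 Mouse E14Tg2a.IV ESCs (feeder-free, LIF) and Trim33-null ESCs (C57Bl/6J, on MEFs) formed EBs for 2.5 days, then got activin or SB for 2 h. HP1γ or no-antibody ChIP used a kit. Absolute qPCR covered Gsc −2.3 kb and Mixl1 −0.2/−0.5 kb, as % input. Mean ± S.D. of quadruplicates.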

[7] = tested on: Smad4 at Gsc and Mixl1 promoters; experiment: ChIP of Smad4 at Gsc / Mixl1 promoters; assay type: cell-based, mouse; conditions: EBs day 2.5, activin 2 h
In short: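 Wild-type, shRNA Trim33-depleted or TRIM33-reconstituted mESCs formed EBs for 2.5 days, then 2 h with activin A (50 ng/ml) or SB431542 (10 μM). Cells were crosslinked in 1% formaldehyde at 37 °C for 10 min and quenched in 0.125 M glycine. Anti-Smad4 ChIP was read by absolute qPCR of Gsc (−0.4 kb) and Mixl1 (−0.5/−0.2 kb) as % input. Mean ± S.D. of quadruplicates, three experiments.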

[8] = tested on: Smad4-Smad2/3 complex in mESCs; experiment: Smad2/3 co-immunoprecipitation, Smad4-Smad2/3 complex formation; assay type: cell-based, mouse
[9] = tested on: histone H3 modified residues at Gsc and Mixl1 promoters; experiment: ChIP of histone H3 marks at Gsc and Mixl1 promoters; assay type: cell-based, mouse; conditions: activin
In short: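 Histone-mark ChIP used day-2.5 mESC embryoid bodies treated with activin A (50 ng/ml) or SB431542 (10 μM). Cells were fixed with 1% formaldehyde (37 °C, 10 min) and quenched with glycine. Antibodies recognised modified H3 residues; protein A/G beads alone served as negative controls. Mono-nucleosome templates came from micrococcal nuclease digestion. Absolute qRT-PCR, percent of input. Mean ± S.D. of quadruplicates, ≥3 experiments.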

[10] = tested on: activin responsive genes in EBs; experiment: Genome-wide transcriptomic analysis; assay type: cell-based, mouse; conditions: >3 fold change
[11] = tested on: TRIM33 at Gsc and Mixl1 promoters; experiment: ChIP of TRIM33 at Gsc / Mixl1 promoters; assay type: cell-based, mouse
In short: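 EBs (day 2.5) came from wild-type, Trim33-depleted, Smad2/3-depleted or Smad4-null mESCs. They were given activin A (50 ng/ml) or SB431542 (10 μM) for 2 h. Formaldehyde crosslinking (1%, 37 °C, 10 min) was quenched with glycine. Anti-TRIM33 ChIP used a kit, with absolute qPCR of Gsc/Mixl1 promoter regions reported as % input. Mean ± S.D. of quadruplicates, at least three experiments.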

[12] = tested on: TRIM33-Smad2/3 complex in mESCs; experiment: Smad2/3 co-immunoprecipitation, TRIM33-Smad2/3 complex formation; assay type: cell-based, mouse
[13] = tested on: RNA Pol II at Gsc and Mixl1 promoters; experiment: ChIP of RNA Pol II at Gsc and Mixl1 promoters; assay type: cell-based, mouse; conditions: Gsc -0.1 kb, Mixl1 -0.2 kb, EBs day 2.5, activin 2 h
In short: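 Mouse ESC embryoid bodies at day 2.5 (wild type or Trim33-null) received activin or SB431542 for 2 h. ChIP used anti-RNA Pol II. qRT-PCR read Gsc −0.1 kb and Mixl1 −0.2 kb as percent of input. Mean ± S.D. of quadruplicates, two independent experiments.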

Compound: NC(=O)c1ccc(-c2nc(-c3ccc4c(c3)OCO4)c(-c3ccccn3)[nH]2)cc1 [SB431542, reference compound]
sensitivity of endogenous nodal-like factor responses to SB431542 ([1]; mESC EBs, SB431542 10 μM): SB431542-sensitive

enhancement of binding relative to H3(1-28) (TRIM33 PHD-Bromo): 2.3 fold
Compound: H3(1-28) acetylation of K18: H3(1-28) with acetylation of K18

Compound: TGF-β
most TGF-β responses on RNAi depletion of Smad2/3 and Smad4 or TRIM33 [2]: inhibited by RNAi-mediated depletion of Smad2/3 and Smad4, but not by depletion of TRIM33 | most TGF-β responses on RNAi depletion of Smad2/3 and Smad4 or TRIM33 (HaCaT keratinocytes [3]): inhibited by RNAi-mediated depletion of Smad2/3 and Smad4, but not by depletion of TRIM33 | reporter response on TRIM33 depletion (HaCaT cells): increased the activity of these constructs | TGF-β response of SMAD7, SKIL and SERPINE1 on TRIM33 depletion [4]: did not significantly alter the TGF-β response | TGF-β response of SMAD7, SKIL and SERPINE1 on TRIM33 depletion (HaCaT keratinocytes [5]): did not significantly alter the TGF-β response | reporter response on TRIM33 depletion (MDA-MB-231 cells): increased the activity of these constructs

level of Pol II binding to initiator region [13]: increase in the level of Pol II binding
Compound: activin: recombinant activin A (R&D Systems), ligand sharing receptors with nodal
HP1γ binding to TRIM33 target regions [6]: inhibited by activin addition in a TRIM33-dependent manner | Smad4 ChIP binding, Gsc [7]: Activin-dependent binding of Smad4 occurred only at the ARE | formation of Smad4-Smad2/3 complex on TRIM33 depletion ([8]; TRIM33 shRNA or knock-out mESCs): did not inhibit the formation of the Smad4-Smad2/3 complex | t1/2 of Smad4-Smad2/3 complex formation ([8]; mESCs, activin A 50 ng/ml): ~30 min | level of H3K18ac ([9]; TRIM33 binding regions and throughout Gsc and Mixl1 promoters): rapid, marked increase in the level of H3K18ac | levels of H3K14ac and H3K23ac [9]: increased by activin | level of H3K9me3 ([9]; throughout these regions of Gsc and Mixl1 promoters): did not affect the level of H3K9me3 | responsiveness to activin ([1]; Cripto/cryptic-depleted cells): remained responsive to activin | induction of Gsc, Mixl1, Smad7 ([1]; RNAi-mediated depletion of TRIM33, EB 2.5 days, activin 2 h): strongly blunted the induction of Gsc and Mixl1 but not that of Smad7 | Gsc, Mixl1 and Smad7 responses to added activin ([1]; Smad4-null or Smad2/3-depleted mESCs, EB 2.5 days, 2 h): lacked Gsc, Mixl1 and Smad7 responses | Gsc and Mixl1 responses ([1]; TRIM33-depleted cells reconstituted with shRNA-insensitive TRIM33 vector): restored the Gsc and Mixl1 responses | expression of Smad7, Skil and SerpinE1 ([1]; Trim33-null ESC lines, activin): stimulated the expression of the common Smad2/3 target genes | Lefty1 induction by activin ([1]; Trim33-null mESCs, Smad4-null mESCs depleted of TRIM33): blunted | expression of Gsc and Mixl1 ([1]; two independent Trim33-null ESC lines, activin): failed to stimulate the expression of Gsc and Mixl1 | total activin gene responses ([10]; p<0.05): 407 responses | activin gene responses requiring both Smad4 and TRIM33 ([10]; p<0.05, of 407 responses): 333 responses | TRIM33 ChIP binding, Mixl1 ([11]; EBs day 2.5, activin 2 h): Activin-dependent binding of TRIM33 occurred near the Mixl1 ARE | activin-dependent TRIM33 binding on Smad2/3 depletion, Mixl1 ([11]; depletion of Smad2/3): inhibited the activin-dependent binding of TRIM33 | activin-induced TRIM33 binding, effect of Smad4 ([11]; wild-type versus Smad4-null ESCs): enhanced the activin-induced binding of TRIM33 to its sites | formation of TRIM33-Smad2/3 complex, Smad4 requirement ([12]; Smad4-null mESCs): did not require Smad4 | t1/2 of TRIM33-Smad2/3 complex formation ([12]; mESCs, activin A 50 ng/ml): ~30 min

Reference: article PMC3582033 (Cell, 2011)
